From ChEMBL document CHEMBL3097989, “Antimicrobial activity of de novo designed cationic peptides against multi-resistant clinical isolates” (Eur J Med Chem, 2014)
Activity calls are given as the source filed them. The calls are words filed in the database; no cut-off is given here. Where a SMILES comes first, the peptide text is derived from it.

Tests used:
Pseudomonas aeruginosa [1] = assay: Antibacterial activity against Pseudomonas aeruginosa M13513 clinical isolate expressing blaKPC-2 gene by microdilution test; type: functional
Summary of the method: (§1)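 MIC by standard broth microdilution following CLSI recommendations, in Mueller Hinton broth supplemented with Ca²⁺ (20-25mg/L) and Mg²⁺ (10-12.5mg/L); peptides tested against a panel of multi-resistant clinical isolates plus ATCC reference strains.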

Pseudomonas aeruginosa [2] = assay: Antibacterial activity against Pseudomonas aeruginosa ATCC 27853 by microdilution test; type: functional; summary of the method: as §1
[3] = Toxicity in human RBC assessed as hemolytic activity relative to control; type: cell-based, Erythrocyte; settings: red blood cells (RBC), read-out: Activity
Summary of the method: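 Heparinized human whole blood diluted 3x in PBS and centrifuged 10 min at 1500 rpm, repeated three times. Cells resuspended to 10% (v/v), then diluted to about 0.5% (v/v). Peptides added at various concentrations for 30 min at 37 °C. Supernatant absorbance read at 550 nm. Lysis calculated against buffer (0%) and water (100%). Readings taken in triplicate and averaged.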

Staphylococcus cohnii = assay: Antibacterial activity against Staphylococcus cohnii M6767 clinical isolate expressing mecA gene by microdilution test; type: functional
Summary of the method: (§2)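 MIC by standard broth microdilution following CLSI recommendations, in Mueller Hinton broth supplemented with Ca²⁺ (20-25 mg/L) and Mg²⁺ (10-12.5 mg/L); ATCC reference strains included in the panel.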

Staphylococcus warneri = assay: Antibacterial activity against Staphylococcus warneri M6823 clinical isolate expressing mecA gene by microdilution test; type: functional; summary of the method: as §2
Staphylococcus aureus [4] = assay: Antibacterial activity against Staphylococcus aureus M6794 clinical isolate expressing mecA gene by microdilution test; type: functional; summary of the method: as §2
Staphylococcus aureus [5] = assay: Antibacterial activity against Staphylococcus aureus ATCC 29213 by microdilution test; type: functional; summary of the method: as §2
Escherichia coli = assay: Antibacterial activity against Escherichia coli ATCC 25922 by microdilution test; type: functional; summary of the method: as §1
Klebsiella pneumoniae [6] = assay: Antibacterial activity against Klebsiella pneumoniae M13540 clinical isolate expressing blaKPC-2 gene by microdilution test; type: functional; summary of the method: as §1
Klebsiella pneumoniae [7] = assay: Antibacterial activity against Klebsiella pneumoniae M9170 clinical isolate expressing blaOXA-GIII gene by microdilution test; type: functional; summary of the method: as §1
Klebsiella pneumoniae [8] = assay: Antibacterial activity against Klebsiella pneumoniae M9491 clinical isolate expressing blaMOX gene by microdilution test; type: functional; summary of the method: as §1
Klebsiella pneumoniae [9] = assay: Antibacterial activity against Klebsiella pneumoniae M9140 clinical isolate expressing blaCIT gene by microdilution test; type: functional; summary of the method: as §1
Klebsiella pneumoniae [10] = assay: Antibacterial activity against Klebsiella pneumoniae PFAV3 by microdilution test; type: functional; summary of the method: as §1
Acinetobacter sp. [11] = assay: Antibacterial activity against Acinetobacter sp. M9013 clinical isolate expressing blaOXA-51 and blaIMP gene by microdilution test; type: functional; summary of the method: as §1
Acinetobacter sp. [12] = assay: Antibacterial activity against Acinetobacter sp. M7978 clinical isolate expressing blaIMP-1 gene by microdilution test; type: functional; summary of the method: as §1
Acinetobacter sp. [13] = assay: Antibacterial activity against Acinetobacter sp. M5949 clinical isolate expressing blaOXA-23 and blaOXA-GVI gene by microdilution test; type: functional; summary of the method: as §1
Acinetobacter sp. [14] = assay: Antibacterial activity against Acinetobacter sp. M5277 clinical isolate expressing blaPER gene by microdilution test; type: functional; summary of the method: as §1
Acinetobacter sp. [15] = assay: Antibacterial activity against Acinetobacter sp. PFAV1 clinical isolate expressing blaOXA-51, blaOXA-58 and blaPER gene by microdilution test; type: functional; summary of the method: as §1
Acinetobacter sp. [16] = assay: Antibacterial activity against Acinetobacter sp. M7489 clinical isolate expressing blaOXA-51 and blaTEM gene by microdilution test; type: functional; summary of the method: as §1
Acinetobacter sp. [17] = assay: Antibacterial activity against Acinetobacter sp. M5179 clinical isolate expressing blaOXA-51 gene by microdilution test; type: functional; summary of the method: as §1
Acinetobacter sp. [18] = assay: Antibacterial activity against Acinetobacter sp. M5282 clinical isolate expressing blaOXA-51 gene by microdilution test; type: functional; summary of the method: as §1
Acinetobacter sp. [19] = assay: Antibacterial activity against Acinetobacter sp. M9665 clinical isolate expressing blaOXA-51 gene by microdilution test; type: functional; summary of the method: as §1
Acinetobacter sp. [20] = assay: Antibacterial activity against Acinetobacter sp. M13523 clinical isolate expressing blaOXA-51 gene by microdilution test; type: functional; summary of the method: as §1
Pseudomonas aeruginosa [21] = assay: Antibacterial activity against Pseudomonas aeruginosa M7712 clinical isolate expressing blaSPM gene by microdilution test; type: functional; summary of the method: as §2
Pseudomonas aeruginosa [22] = assay: Antibacterial activity against Pseudomonas aeruginosa M7525 clinical isolate expressing blaSPM gene by microdilution test; type: functional; summary of the method: as §2
Pseudomonas aeruginosa [23] = assay: Antibacterial activity against Pseudomonas aeruginosa M5200 clinical isolate expressing blaVIM and blaGES-1 gene by microdilution test; type: functional; summary of the method: as §2
Pseudomonas aeruginosa [24] = assay: Antibacterial activity against Pseudomonas aeruginosa M5109 clinical isolate expressing blaVIM and blaGES-1 gene by microdilution test; type: functional; summary of the method: as §2
Pseudomonas aeruginosa [25] = assay: Antibacterial activity against Pseudomonas aeruginosa M7728 clinical isolate expressing blaIMP gene by microdilution test; type: functional; summary of the method: as §2
Pseudomonas aeruginosa [26] = assay: Antibacterial activity against Pseudomonas aeruginosa M7723 clinical isolate expressing blaKPC-2 gene by microdilution test; type: functional; summary of the method: as §2
Pseudomonas aeruginosa [27] = assay: Antibacterial activity against Pseudomonas aeruginosa M11005 clinical isolate expressing blaKPC-2 gene by microdilution test; type: functional; summary of the method: as §1
Pseudomonas aeruginosa [28] = assay: Antibacterial activity against Pseudomonas aeruginosa M7907 clinical isolate expressing blaPER gene by microdilution test; type: functional; summary of the method: as §2
Pseudomonas aeruginosa [29] = assay: Antibacterial activity against Pseudomonas aeruginosa M5470 by microdilution test; type: functional; summary of the method: as §2
Pseudomonas aeruginosa [30] = assay: Antibacterial activity against Pseudomonas aeruginosa PCOS12 by microdilution test; type: functional; summary of the method: as §2
Enterococcus gallinarum [31] = assay: Antibacterial activity against Enterococcus gallinarum M2723 clinical isolate expressing vanC1 and vanA gene by microdilution test; type: functional; summary of the method: as §1
Enterococcus gallinarum [32] = assay: Antibacterial activity against Enterococcus gallinarum M2685 clinical isolate expressing vanC1 and vanA gene by microdilution test; type: functional; summary of the method: as §1
Enterococcus faecium [33] = assay: Antibacterial activity against Enterococcus faecium M2664 clinical isolate expressing vanA gene by microdilution test; type: functional; summary of the method: as §1
Enterococcus faecium [34] = assay: Antibacterial activity against Enterococcus faecium M2304 clinical isolate expressing vanA gene by microdilution test; type: functional; summary of the method: as §1
Enterococcus faecium [35] = assay: Antibacterial activity against Enterococcus faecium M2481 clinical isolate expressing vanB gene by microdilution test; type: functional; summary of the method: as §1
Enterococcus faecium [36] = assay: Antibacterial activity against Enterococcus faecium M6261 by microdilution test; type: functional; summary of the method: as §1
Enterococcus faecium [37] = assay: Antibacterial activity against Enterococcus faecium M2619 clinical isolate expressing vanB gene by microdilution test; type: functional; summary of the method: as §1
Enterococcus faecium [38] = assay: Antibacterial activity against Enterococcus faecium PZAP95 by microdilution test; type: functional; summary of the method: as §1
Enterococcus faecalis [39] = assay: Antibacterial activity against Enterococcus faecalis M6983 clinical isolate expressing vanA gene by microdilution test; type: functional; summary of the method: as §1
Enterococcus faecalis [40] = assay: Antibacterial activity against Enterococcus faecalis M4449 clinical isolate expressing vanA gene by microdilution test; type: functional; summary of the method: as §1
Enterococcus faecalis [41] = assay: Antibacterial activity against Enterococcus faecalis M6383 clinical isolate expressing vanA gene by microdilution test; type: functional; summary of the method: as §1
Enterococcus faecalis [42] = assay: Antibacterial activity against Enterococcus faecalis M4992 clinical isolate expressing vanA gene by microdilution test; type: functional; summary of the method: as §1
Enterococcus faecalis [43] = assay: Antibacterial activity against Enterococcus faecalis M6534 clinical isolate expressing vanB gene by microdilution test; type: functional; summary of the method: as §1
Enterococcus faecalis [44] = assay: Antibacterial activity against Enterococcus faecalis M4899 clinical isolate expressing vanB gene by microdilution test; type: functional; summary of the method: as §1
Enterococcus faecalis [45] = assay: Antibacterial activity against Enterococcus faecalis ATCC 51299 clinical isolate expressing vanB gene by microdilution test; type: functional; summary of the method: as §1
Enterococcus faecalis [46] = assay: Antibacterial activity against Enterococcus faecalis ATCC 29212 by microdilution test; type: functional; summary of the method: as §1

With `CC[C@H](C)[C@H](NC(=O)[C@H](CCCCN)NC(=O)[C@H](CCCNC(=N)N)NC(=O)[C@H](CC(N)=O)NC(=O)CNC(=O)[C@H](CCCNC(=N)N)NC(=O)[C@H](Cc1ccccc1)NC(=O)[C@@H](NC(=O)[C@H](CS)NC(=O)[C@H](Cc1cnc[nH]1)NC(=O)[C@H](CC(C)C)NC(=O)[C@@H]1CCCN1C(=O)[C@H](CCC(N)=O)NC(=O)[C@@H]1CCCN1C(=O)[C@@H](NC(=O)[C@H](CC(N)=O)NC(=O)[C@@H]1CCCN1C(=O)[C@H](CC(C)C)NC(=O)CNC(=O)[C@@H](NC(=O)CNC(=O)[C@H](CO)NC(=O)[C@H](CC(C)C)NC(=O)[C@H](CC(C)C)NC(=O)[C@H](CC(=O)O)NC(=O)[C@H](CS)NC(=O)[C@@H](NC(=O)[C@@H](N)[C@@H](C)O)[C@@H](C)O)C(C)C)C(C)C)C(C)C)C(=O)N[C@@H](CCCCN)C(=O)N[C@@H](Cc1c[nH]c2ccccc12)C(N)=O` (H-TTCDLLSGVGLPNVPQPLHCVFRGNRKIKW-NH2) the MIC90 (Pseudomonas aeruginosa [1]) was “inactive”, the MIC90 (Pseudomonas aeruginosa [2]) was “inactive” and the hemolysis [3] was 1.72%. For the same molecule, the MIC90 (Staphylococcus cohnii) was “inactive”, the MIC90 (Staphylococcus warneri) was “inactive” and the MIC90 (Staphylococcus aureus [4]) was “inactive”. The MIC90 (Staphylococcus aureus [5]) was “inactive”, the MIC90 (Escherichia coli) was “inactive” and the MIC90 (Klebsiella pneumoniae [6]) was “inactive”.
For H-FGKEKKAWWRRRKWLK-NH2, the MIC90 (Klebsiella pneumoniae [7]) was “inactive”, the MIC90 (Klebsiella pneumoniae [8]) was “inactive” and the MIC90 (Klebsiella pneumoniae [9]) was “inactive”. For the same molecule, the MIC90 (Klebsiella pneumoniae [10]) was “inactive”, the MIC90 (Acinetobacter sp. [11]) was “inactive” and the MIC90 (Acinetobacter sp. [12]) was “inactive”. The MIC90 (Acinetobacter sp. [13]) was “inactive”, the MIC90 (Acinetobacter sp. [14]) was “inactive” and the MIC90 (Acinetobacter sp. [15]) was “inactive”. For the same molecule, the MIC90 (Acinetobacter sp. [16]) was “inactive”, the MIC90 (Acinetobacter sp. [17]) was “inactive” and the MIC90 (Acinetobacter sp. [18]) was “inactive”. The MIC90 (Acinetobacter sp. [19]) was “inactive”, the MIC90 (Acinetobacter sp. [20]) was “inactive” and the MIC90 (Pseudomonas aeruginosa [21]) was “inactive”. For the same molecule, the MIC90 (Pseudomonas aeruginosa [22]) was “inactive”, the MIC90 (Pseudomonas aeruginosa [23]) was “inactive” and the MIC90 (Pseudomonas aeruginosa [24]) was “inactive”. The MIC90 (Pseudomonas aeruginosa [25]) was “inactive”, the MIC90 (Pseudomonas aeruginosa [26]) was “inactive” and the MIC90 (Pseudomonas aeruginosa [27]) was “inactive”. The MIC90 (Pseudomonas aeruginosa [1]) was “inactive”, the MIC90 (Pseudomonas aeruginosa [28]) was “inactive” and the MIC90 (Pseudomonas aeruginosa [29]) was “inactive”. For the same molecule, the MIC90 (Pseudomonas aeruginosa [30]) was “inactive”, the MIC90 (Pseudomonas aeruginosa [2]) was “inactive” and the hemolysis [3] was 1.5%. The MIC90 (Enterococcus gallinarum [31]) was “inactive”, the MIC90 (Enterococcus gallinarum [32]) was “inactive” and the MIC90 (Enterococcus faecium [33]) was “inactive”. The MIC90 (Enterococcus faecium [34]) was “inactive”, the MIC90 (Enterococcus faecium [35]) was “inactive” and the MIC90 (Enterococcus faecium [36]) was “inactive”. The MIC90 (Enterococcus faecium [37]) was “inactive”, the MIC90 (Enterococcus faecium [38]) was “inactive” and the MIC90 (Enterococcus faecalis [39]) was “inactive”. The MIC90 (Enterococcus faecalis [40]) was “inactive”, the MIC90 (Enterococcus faecalis [41]) was “inactive” and the MIC90 (Enterococcus faecalis [42]) was “inactive”. The MIC90 (Enterococcus faecalis [43]) was “inactive”, the MIC90 (Enterococcus faecalis [44]) was “inactive” and the MIC90 (Enterococcus faecalis [45]) was “inactive”. The MIC90 (Enterococcus faecalis [46]) was “inactive”, the MIC90 (Escherichia coli) was “inactive” and the MIC90 (Klebsiella pneumoniae [6]) was “inactive”.
